In ChEMBL document CHEMBL1773048, “Synthesis of glycopeptide dendrimers, dimerization and affinity for Concanavalin A” (Bioorg Med Chem, 2011) one finds Ratio IC50 and IC50 data, which are given here for 15 compounds.

Where a SMILES comes first, the peptide text is derived from it. Bridges are numbered along the chain shown (N, C = ends). Roman numbers before positions name the chains, in order. [ ]: non-standard residue; d: D form. The star is where a group is joined. αMan = OC[C@H]1O[C@H](*)[C@@H](O)[C@@H](O)[C@@H]1O; Mpa = O=C(O)CCS

The nature of assay [1]: Ratio of methyl alpha-D-mannoside IC50 to compound IC50 for binding affinity to Concanavalin A. The method in brief:
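Relative potency is IC50 of methyl α-D-mannoside divided by inhibitor IC50. The reference is measured under the same conditions on the same plate by enhanced-sensitivity ELLA, and reference IC50 values are corrected to a common experimental value.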

Assay [2] can be described thus: Ratio of methyl alpha-D-mannoside IC50 to compound IC50 for binding affinity to Concanavalin A per carbohydrate moiety. The essentials:
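Valency-normalised relative potency is IC50 of methyl α-D-mannoside divided by (inhibitor IC50 × n), where n is the number of mannose units. The reference IC50 is measured on the same plate by enhanced-sensitivity ELLA.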

Assay [3] in a line: Displacement of yeast mannan from Concanavalin A by Enzyme-linked lectin assay. The essentials: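 Enhanced-sensitivity ELLA. Yeast mannan (10 µg/mL in PBS with CaCl2 and MnCl2) is coated overnight on plates and blocked 1 h at 37 °C with PBS containing 10 mg/mL BSA. Two-fold serial dilutions of inhibitor are preincubated 1 h at 37 °C with biotinylated Con A (5 µg/mL), transferred to the plates and incubated 1 h at 37 °C. Preformed Neutravidin–biotin-HRP is added for 1 h, then ABTS/H2O2 at pH 4.0. A415 is read after 5 min. IC50 is taken at 50% inhibition, at least triplicate.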

On to `NC(=O)[C@H](CCCCNC(=O)[C@H](CCCCNC(=O)[C@H](Cc1ccc(O)cc1)NC(=O)CCS[C@H]1O[C@H](CO)[C@@H](O)[C@H](O)[C@@H]1O)NC(=O)[C@H](Cc1ccc(O)cc1)NC(=O)CCS[C@@H]1O[C@@H](CO)[C@H](O)[C@@H](O)[C@H]1O)NC(=O)[C@H](CCCCNC(=O)[C@H](Cc1ccc(O)cc1)NC(=O)CCS[C@H]1O[C@H](CO)[C@@H](O)[C@H](O)[C@@H]1O)NC(=O)[C@H](Cc1ccc(O)cc1)NC(=O)CCS[C@@H]1O[C@@H](CO)[C@H](O)[C@@H](O)[C@H]1O`, for which the Ratio IC50 in assay [1] is 25.4; in assay [2], 6.4. Moreover, in assay [3], the concentration for half-maximal inhibition (IC50) (usually the concentration at which inhibition is half-maximal) came out at 52 µM.
On to `NC(=O)[C@H](CCCCNC(=O)[C@H](Cc1ccc(O)cc1)NC(=O)CCS[C@H]1O[C@H](CO)[C@@H](O)[C@H](O)[C@@H]1O)NC(=O)[C@H](Cc1ccc(O)cc1)NC(=O)CCS[C@@H]1O[C@@H](CO)[C@H](O)[C@@H](O)[C@H]1O`, for which the Ratio IC50 amounted to 8.8 in assay [1] and 4.4 in assay [2]. Further, in assay [3], the half-inhibitory concentration (IC50) was found to be 150 µM.
For `N=C(N)NCCC[C@H](NC(=O)[C@H](CCCCNC(=O)[C@H](CCCCNC(=O)[C@H](Cc1ccc(O)cc1)NC(=O)CCS[C@H]1O[C@H](CO)[C@@H](O)[C@H](O)[C@@H]1O)NC(=O)[C@H](Cc1ccc(O)cc1)NC(=O)CCS[C@@H]1O[C@@H](CO)[C@H](O)[C@@H](O)[C@H]1O)NC(=O)[C@H](CCCCNC(=O)[C@H](Cc1ccc(O)cc1)NC(=O)CCS[C@H]1O[C@H](CO)[C@@H](O)[C@H](O)[C@@H]1O)NC(=O)[C@H](Cc1ccc(O)cc1)NC(=O)CCS[C@@H]1O[C@@H](CO)[C@H](O)[C@@H](O)[C@H]1O)C(N)=O`, in that order: 21.3, 5.3 and 62 µM.
As to `NC(=O)[C@H](CO)NC(=O)[C@H](CCCCNC(=O)[C@H](CCCCNC(=O)[C@H](Cc1ccc(O)cc1)NC(=O)CCS[C@H]1O[C@H](CO)[C@@H](O)[C@H](O)[C@@H]1O)NC(=O)[C@H](Cc1ccc(O)cc1)NC(=O)CCS[C@@H]1O[C@@H](CO)[C@H](O)[C@@H](O)[C@H]1O)NC(=O)[C@H](CCCCNC(=O)[C@H](Cc1ccc(O)cc1)NC(=O)CCS[C@H]1O[C@H](CO)[C@@H](O)[C@H](O)[C@@H]1O)NC(=O)[C@H](Cc1ccc(O)cc1)NC(=O)CCS[C@@H]1O[C@@H](CO)[C@H](O)[C@@H](O)[C@H]1O`, the Ratio IC50 amounted to 24 in assay [1] and 6 in assay [2]. Further, in assay [3], the IC50 is 55 µM.
In the same order, the values of `OC[C@H]1OC(O)[C@@H](O)[C@@H](O)[C@@H]1O` (stereo partly drawn) [D-MANNOSE] are 0.13, 0.13 and 10500 µM.
In the same order, the values of `CO[C@H]1O[C@H](CO)[C@@H](O)[C@H](O)[C@@H]1O` are 1, 1 and 1320 µM.
In the same order, the values of `N=C(N)NCCC[C@H](NC(=O)[C@H](CCCCNC(=O)[C@H](Cc1ccc(O)cc1)NC(=O)CCS[C@@H]1O[C@@H](CO)[C@H](O)[C@@H](O)[C@H]1O)NC(=O)[C@H](Cc1ccc(O)cc1)NC(=O)CCS[C@H]1O[C@H](CO)[C@@H](O)[C@H](O)[C@@H]1O)C(=O)NCCCC[C@H](NC(=O)[C@H](CCCNC(=N)N)NC(=O)[C@H](CCCCNC(=O)[C@H](Cc1ccc(O)cc1)NC(=O)CCS[C@H]1O[C@H](CO)[C@@H](O)[C@H](O)[C@@H]1O)NC(=O)[C@H](Cc1ccc(O)cc1)NC(=O)CCS[C@H]1O[C@H](CO)[C@@H](O)[C@H](O)[C@@H]1O)C(N)=O` are 14.3, 3.6 and 92 µM.
In the case of `NC(=O)[C@H](CSSC[C@H](NC(=O)[C@H](Cc1ccc(O)cc1)NC(=O)CCS[C@H]1O[C@H](CO)[C@@H](O)[C@H](O)[C@@H]1O)C(N)=O)NC(=O)[C@H](Cc1ccc(O)cc1)NC(=O)CCS[C@H]1O[C@H](CO)[C@@H](O)[C@H](O)[C@@H]1O` (I: [Mpa](αMan)-Tyr-Cys-NH2 / II: [Mpa](αMan)-Tyr-Cys-NH2; disulfide I:3-II:3), the Ratio IC50 in assay [1] was 12.7; in assay [2], 6.4. This compound also registered a 50% inhibitory concentration (IC50) in assay [3] of 104 µM.
For the compound `NC(=O)[C@H](CCCCNC(=O)[C@H](CCC(=O)O)NC(=O)[C@H](CCCCNC(=O)[C@H](Cc1ccc(O)cc1)NC(=O)CCS[C@@H]1O[C@@H](CO)[C@H](O)[C@@H](O)[C@H]1O)NC(=O)[C@H](Cc1ccc(O)cc1)NC(=O)CCS[C@H]1O[C@H](CO)[C@@H](O)[C@H](O)[C@@H]1O)NC(=O)[C@H](CCC(=O)O)NC(=O)[C@H](CCCCNC(=O)[C@H](Cc1ccc(O)cc1)NC(=O)CCS[C@H]1O[C@H](CO)[C@@H](O)[C@H](O)[C@@H]1O)NC(=O)[C@H](Cc1ccc(O)cc1)NC(=O)CCS[C@H]1O[C@H](CO)[C@@H](O)[C@H](O)[C@@H]1O`, the values for the Ratio IC50 in assay [1] and in assay [2] were 22 and 5.5, respectively. This compound also came in with a 50% inhibitory concentration (IC50) in assay [3] of 60 µM.
Turning to `NC(=O)[C@H](CCCCNC(=O)[C@H](CO)NC(=O)[C@H](CCCCNC(=O)[C@H](Cc1ccc(O)cc1)NC(=O)CCS[C@@H]1O[C@@H](CO)[C@H](O)[C@@H](O)[C@H]1O)NC(=O)[C@H](Cc1ccc(O)cc1)NC(=O)CCS[C@H]1O[C@H](CO)[C@@H](O)[C@H](O)[C@@H]1O)NC(=O)[C@H](CO)NC(=O)[C@H](CCCCNC(=O)[C@H](Cc1ccc(O)cc1)NC(=O)CCS[C@H]1O[C@H](CO)[C@@H](O)[C@H](O)[C@@H]1O)NC(=O)[C@H](Cc1ccc(O)cc1)NC(=O)CCS[C@H]1O[C@H](CO)[C@@H](O)[C@H](O)[C@@H]1O`, the figures for the Ratio IC50 in assay [1] and in assay [2] were 20.6 and 5.2, respectively. In assay [3], this compound yielded an IC50 of 64 µM.
In the same order, the values of `O=[N+]([O-])c1ccc(O[C@H]2O[C@H](CO)[C@@H](O)[C@H](O)[C@@H]2O)cc1` are 2.1, 2.1 and 644 µM.
As to `NC(=O)[C@H](CCCCNC(=O)[C@H](CCCCNC(=O)[C@H](CCCCNC(=O)[C@H](Cc1ccc(O)cc1)NC(=O)CCS[C@H]1O[C@H](CO)[C@@H](O)[C@H](O)[C@@H]1O)NC(=O)[C@H](Cc1ccc(O)cc1)NC(=O)CCS[C@@H]1O[C@@H](CO)[C@H](O)[C@@H](O)[C@H]1O)NC(=O)[C@H](CCCCNC(=O)[C@H](Cc1ccc(O)cc1)NC(=O)CCS[C@@H]1O[C@@H](CO)[C@H](O)[C@@H](O)[C@H]1O)NC(=O)[C@H](Cc1ccc(O)cc1)NC(=O)CCS[C@@H]1O[C@@H](CO)[C@H](O)[C@@H](O)[C@H]1O)NC(=O)[C@H](CCCCNC(=O)[C@H](CCCCNC(=O)[C@H](Cc1ccc(O)cc1)NC(=O)CCS[C@@H]1O[C@@H](CO)[C@H](O)[C@@H](O)[C@H]1O)NC(=O)[C@H](Cc1ccc(O)cc1)NC(=O)CCS[C@H]1O[C@H](CO)[C@@H](O)[C@H](O)[C@@H]1O)NC(=O)[C@H](CCCCNC(=O)[C@H](Cc1ccc(O)cc1)NC(=O)CCS[C@H]1O[C@H](CO)[C@@H](O)[C@H](O)[C@@H]1O)NC(=O)[C@H](Cc1ccc(O)cc1)NC(=O)CCS[C@H]1O[C@H](CO)[C@@H](O)[C@H](O)[C@@H]1O`, the Ratio IC50 was determined as 455 in assay [1] and 57 in assay [2]. In assay [3], this compound had an IC50 of 2.9 µM.
For `NC(=O)[C@H](CSSC[C@H](NC(=O)[C@H](CCCCNC(=O)[C@H](CCCCNC(=O)[C@H](Cc1ccc(O)cc1)NC(=O)CCS[C@H]1O[C@H](CO)[C@@H](O)[C@H](O)[C@@H]1O)NC(=O)[C@H](Cc1ccc(O)cc1)NC(=O)CCS[C@@H]1O[C@@H](CO)[C@H](O)[C@@H](O)[C@H]1O)NC(=O)[C@H](CCCCNC(=O)[C@H](Cc1ccc(O)cc1)NC(=O)CCS[C@H]1O[C@H](CO)[C@@H](O)[C@H](O)[C@@H]1O)NC(=O)[C@H](Cc1ccc(O)cc1)NC(=O)CCS[C@@H]1O[C@@H](CO)[C@H](O)[C@@H](O)[C@H]1O)C(N)=O)NC(=O)[C@H](CCCCNC(=O)[C@H](CCCCNC(=O)[C@H](Cc1ccc(O)cc1)NC(=O)CCS[C@H]1O[C@H](CO)[C@@H](O)[C@H](O)[C@@H]1O)NC(=O)[C@H](Cc1ccc(O)cc1)NC(=O)CCS[C@@H]1O[C@@H](CO)[C@H](O)[C@@H](O)[C@H]1O)NC(=O)[C@H](CCCCNC(=O)[C@H](Cc1ccc(O)cc1)NC(=O)CCS[C@H]1O[C@H](CO)[C@@H](O)[C@H](O)[C@@H]1O)NC(=O)[C@H](Cc1ccc(O)cc1)NC(=O)CCS[C@@H]1O[C@@H](CO)[C@H](O)[C@@H](O)[C@H]1O`, the Ratio IC50 in assay [1] was found to be 660; in assay [2], 83. Further, in assay [3], the concentration for half-maximal inhibition (IC50) came out at 2 µM.
As for `NC(=O)[C@H](CCC(=O)O)NC(=O)[C@H](CCCCNC(=O)[C@H](CCCCNC(=O)[C@H](Cc1ccc(O)cc1)NC(=O)CCS[C@H]1O[C@H](CO)[C@@H](O)[C@H](O)[C@@H]1O)NC(=O)[C@H](Cc1ccc(O)cc1)NC(=O)CCS[C@@H]1O[C@@H](CO)[C@H](O)[C@@H](O)[C@H]1O)NC(=O)[C@H](CCCCNC(=O)[C@H](Cc1ccc(O)cc1)NC(=O)CCS[C@H]1O[C@H](CO)[C@@H](O)[C@H](O)[C@@H]1O)NC(=O)[C@H](Cc1ccc(O)cc1)NC(=O)CCS[C@@H]1O[C@@H](CO)[C@H](O)[C@@H](O)[C@H]1O`, the Ratio IC50 worked out at 14.2 in assay [1] and 3.6 in assay [2]. The same compound yielded an IC50 in assay [3] of 93 µM.
For `NC(=O)[C@H](CSSC[C@H](NC(=O)[C@H](CCCCNC(=O)[C@H](Cc1ccc(O)cc1)NC(=O)CCS[C@H]1O[C@H](CO)[C@@H](O)[C@H](O)[C@@H]1O)NC(=O)[C@H](Cc1ccc(O)cc1)NC(=O)CCS[C@@H]1O[C@@H](CO)[C@H](O)[C@@H](O)[C@H]1O)C(N)=O)NC(=O)[C@H](CCCCNC(=O)[C@H](Cc1ccc(O)cc1)NC(=O)CCS[C@H]1O[C@H](CO)[C@@H](O)[C@H](O)[C@@H]1O)NC(=O)[C@H](Cc1ccc(O)cc1)NC(=O)CCS[C@@H]1O[C@@H](CO)[C@H](O)[C@@H](O)[C@H]1O`, in that order: 25.4, 6.4 and 52 µM.
